From ChEMBL document CHEMBL1153436, “2-Pyridyl P1'-substituted symmetry-based human immunodeficiency virus protease inhibitors (A-792611 and A-790742) with potential for convenient dosing and reduced side effects” (J Med Chem, 2009)
pEC50, pIC50, pKi: −log10 of the molar value. In brackets after ≈: the same amount, converted by molar mass.

Experiments:
[1] = AUC in Sprague-Dawley rat at 5 mg/kg, po in presence of ritonavir; assay type: ADME, organism-based; parameters: dose 5 mg/kg, route oral; conditions: plasma
Summary of the method: (§1)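 Male Sprague-Dawley-derived rats (n = 3) dosed iv or by oral gavage with 5 mg/mL solutions in 5% dextrose containing 20% ethanol, 30% propylene glycol and methanesulfonic acid equivalents. Plasma was sampled at 10 time points over 8 h, extracted into ethyl acetate/hexane and analysed by reversed-phase HPLC with internal standard. AUC in µg·h/mL.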

Cathepsin D = Cathepsin D (Homo sapiens, UniProt P07339); experiment: Inhibition of cathepsin D
Sequence of Cathepsin D (P07339 65-162 limits assumed): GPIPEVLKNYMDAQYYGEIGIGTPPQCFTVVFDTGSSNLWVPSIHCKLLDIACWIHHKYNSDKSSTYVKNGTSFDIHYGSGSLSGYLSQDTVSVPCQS
Sequence of Cathepsin D (P07339 169-412 limits assumed): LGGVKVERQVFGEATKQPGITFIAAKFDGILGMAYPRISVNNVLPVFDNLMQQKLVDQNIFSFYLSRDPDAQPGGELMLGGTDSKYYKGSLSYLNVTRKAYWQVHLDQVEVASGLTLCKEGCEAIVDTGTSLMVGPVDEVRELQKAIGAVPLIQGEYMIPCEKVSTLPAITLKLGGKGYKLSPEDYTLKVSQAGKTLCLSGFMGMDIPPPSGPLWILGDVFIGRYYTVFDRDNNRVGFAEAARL

[2] = test system: Human immunodeficiency virus 1; experiment: Antiviral activity against wild-type HIV1 pNL4-3 infected in human MT4 cells after 5 days by MTT assay in presence of 50% human serum; assay type: functional, organism-based; conditions: Human immunodeficiency virus 1, MT4, 120 h
[3] = Cmax in dog at 5 mg/kg, po; assay type: ADME, organism-based, Canis lupus familiaris; parameters: dose 5 mg/kg, route oral; conditions: in vivo
Summary of the method: (§2)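 Male and female beagle dogs (n = 3) given oral gavage doses formulated as 5 mg/mL solutions in 5% dextrose with 20% ethanol, 30% propylene glycol and methanesulfonic acid, alone or with RTV (2.5 or 5 mg/kg). Plasma was taken at 12 time points over 12 h, extracted with ethyl acetate/hexane and analysed by reversed-phase HPLC with internal standard. AUC in µg·h/mL; Cmax and C12h in µg/mL.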

Cytochrome P450 2D6 = Cytochrome P450 2D6 (Homo sapiens, UniProt P10635); experiment: Inhibition of CYP2D6 assessed as dextromethorphan O-demethylation; assay type: ADME
Sequence of Cytochrome P450 2D6 (P10635 whole entry): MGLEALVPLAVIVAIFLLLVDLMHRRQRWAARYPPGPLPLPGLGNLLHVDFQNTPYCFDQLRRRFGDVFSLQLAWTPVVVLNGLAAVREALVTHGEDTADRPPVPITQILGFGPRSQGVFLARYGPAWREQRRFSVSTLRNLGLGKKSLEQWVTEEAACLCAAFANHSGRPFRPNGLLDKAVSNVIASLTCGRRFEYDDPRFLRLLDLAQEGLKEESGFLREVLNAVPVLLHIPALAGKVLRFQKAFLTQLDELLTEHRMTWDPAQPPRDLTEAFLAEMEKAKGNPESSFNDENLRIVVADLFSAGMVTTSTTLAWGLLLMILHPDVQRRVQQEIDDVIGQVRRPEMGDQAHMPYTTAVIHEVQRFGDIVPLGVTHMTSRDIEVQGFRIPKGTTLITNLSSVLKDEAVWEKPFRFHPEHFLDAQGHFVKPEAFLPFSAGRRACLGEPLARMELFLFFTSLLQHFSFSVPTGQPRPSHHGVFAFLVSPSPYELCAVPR
Summary of the method: (§3)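 CYP inhibition in vitro, with probe reactions of phenacetin O-deethylation (CYP1A2), tolbutamide hydroxylation (CYP2C9), S-mephenytoin hydroxylation (CYP2C19) and dextromethorphan O-demethylation (CYP2D6). Reported as IC50 in µM.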

[4] = test system: Human immunodeficiency virus 1; experiment: Antiviral activity against HIV1 bearing protease gene with P25 mutation infected in human MT4 cells after 5 days by MTT assay; assay type: functional, organism-based; conditions: Human immunodeficiency virus 1, MT4, 120 h
[5] = AUC in Sprague-Dawley rat at 5 mg/kg, po; assay type: ADME, organism-based; parameters: dose 5 mg/kg, route oral; conditions: plasma; summary of the method: as §1
[6] = AUC in dog at 5 mg/kg, po coadministered with 5 mg/kg ritonavir; assay type: ADME, organism-based, Canis lupus familiaris; conditions: plasma; summary of the method: as §2
Cytochrome P450 2C9 = Cytochrome P450 2C9 (Homo sapiens, UniProt P11712); experiment: Inhibition of CYP2C9 assessed as Tolbutamide hydroxylation; assay type: ADME; summary of the method: as §3
Sequence of Cytochrome P450 2C9 (P11712 whole entry): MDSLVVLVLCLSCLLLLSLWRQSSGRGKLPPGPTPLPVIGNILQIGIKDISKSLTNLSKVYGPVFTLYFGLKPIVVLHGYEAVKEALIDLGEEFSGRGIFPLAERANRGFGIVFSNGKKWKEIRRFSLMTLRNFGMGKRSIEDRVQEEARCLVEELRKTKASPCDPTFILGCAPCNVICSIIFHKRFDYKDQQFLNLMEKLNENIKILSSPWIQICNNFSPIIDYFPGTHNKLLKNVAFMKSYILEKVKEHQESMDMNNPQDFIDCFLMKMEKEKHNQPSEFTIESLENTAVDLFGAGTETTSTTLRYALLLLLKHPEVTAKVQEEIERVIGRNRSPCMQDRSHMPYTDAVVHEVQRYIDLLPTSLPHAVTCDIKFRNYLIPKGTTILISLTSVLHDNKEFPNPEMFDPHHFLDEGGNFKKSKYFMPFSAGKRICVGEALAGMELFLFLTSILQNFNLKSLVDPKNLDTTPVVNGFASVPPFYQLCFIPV

[7] = Cmax in dog at 5 mg/kg, po coadministered with 5 mg/kg ritonavir; assay type: ADME, organism-based, Canis lupus familiaris; parameters: dose 5 mg/kg, route oral; conditions: in vivo; summary of the method: as §2
[8] = Protein binding in human plasma by equilibrium dialysis; assay type: ADME, cell-free; conditions: read-out: PB (converted)
Summary of the method: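 Percentage bound in human plasma, determined by equilibrium dialysis.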

Cytochrome P450 3A4 = Cytochrome P450 3A4 (Homo sapiens, UniProt P08684); experiment: Inhibition of CYP3A4 assessed as midazolam 1'- hydroxylation; assay type: ADME
Sequence of Cytochrome P450 3A4 (P08684 whole entry): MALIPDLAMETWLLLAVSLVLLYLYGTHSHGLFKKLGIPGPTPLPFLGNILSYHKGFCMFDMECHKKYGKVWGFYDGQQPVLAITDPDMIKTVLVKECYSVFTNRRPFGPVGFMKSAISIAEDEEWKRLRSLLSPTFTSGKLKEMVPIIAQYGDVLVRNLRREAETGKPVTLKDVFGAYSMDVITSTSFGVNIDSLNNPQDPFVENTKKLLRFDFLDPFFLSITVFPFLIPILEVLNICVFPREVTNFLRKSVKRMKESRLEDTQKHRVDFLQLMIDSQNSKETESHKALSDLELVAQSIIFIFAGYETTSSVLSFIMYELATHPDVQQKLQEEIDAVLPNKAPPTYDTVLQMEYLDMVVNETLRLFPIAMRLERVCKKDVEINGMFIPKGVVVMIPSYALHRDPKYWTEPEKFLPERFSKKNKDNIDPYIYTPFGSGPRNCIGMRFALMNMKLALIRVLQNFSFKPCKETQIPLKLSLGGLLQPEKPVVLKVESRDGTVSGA
Summary of the method: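 CYP3A4 inhibition was measured as midazolam 1′-hydroxylation and expressed as Ki in nM.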

[9] = Concentration of drug after 12 hrs in dog at 5 mg/kg, po coadministered with 5 mg/kg ritonavir; assay type: ADME, organism-based, Canis lupus familiaris; conditions: in vivo, read-out: Drug uptake; summary of the method: as §2
[10] = Cmax in dog at 5 mg/kg, po coadministered with 2.5 mg/kg ritonavir; assay type: ADME, organism-based, Canis lupus familiaris; parameters: dose 5 mg/kg, route oral; conditions: in vivo; summary of the method: as §2
Cytochrome P450 1A2 = biological target: T1, Cytochrome P450 1A2 (Homo sapiens, UniProt P05177); experiment: Inhibition of CYP1A2 assessed as phenacetin O-deethylation; assay type: ADME; summary of the method: as §3
T1 sequence (P05177 whole entry): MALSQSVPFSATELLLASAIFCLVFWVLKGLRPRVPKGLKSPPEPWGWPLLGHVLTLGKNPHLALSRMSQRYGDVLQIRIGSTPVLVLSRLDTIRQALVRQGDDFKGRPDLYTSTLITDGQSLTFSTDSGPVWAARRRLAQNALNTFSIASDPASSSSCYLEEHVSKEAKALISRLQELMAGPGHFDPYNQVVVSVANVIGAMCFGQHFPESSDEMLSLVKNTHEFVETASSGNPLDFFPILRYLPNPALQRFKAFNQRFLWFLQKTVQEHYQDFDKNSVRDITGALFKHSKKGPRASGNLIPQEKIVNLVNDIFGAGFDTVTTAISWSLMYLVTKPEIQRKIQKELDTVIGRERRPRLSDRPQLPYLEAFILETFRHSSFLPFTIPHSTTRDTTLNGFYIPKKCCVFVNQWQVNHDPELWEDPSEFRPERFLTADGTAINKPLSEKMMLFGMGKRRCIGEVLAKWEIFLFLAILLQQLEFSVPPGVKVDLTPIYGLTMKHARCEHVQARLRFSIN

[11] = Oral bioavailability in Sprague-Dawley rat at 5 mg/kg; assay type: ADME, organism-based; conditions: in vivo; summary of the method: as §1
[12] = AUC in dog at 5 mg/kg, po; assay type: ADME, organism-based, Canis lupus familiaris; parameters: dose 5 mg/kg, route oral; conditions: plasma; summary of the method: as §2
[13] = test system: Human immunodeficiency virus 1; experiment: Antiviral activity against HIV1 bearing protease gene with A17 mutation infected in human MT4 cells after 5 days by MTT assay; assay type: functional, organism-based; conditions: Human immunodeficiency virus 1, MT4, 120 h
Summary of the method: (§4)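 HIV-1 A17 mutant clone carrying protease mutations L10F, V32I, M46I, I47V, Q58E and I84V, generated by in vitro serial passage under LPV/RTV. EC50 was determined in MT-4 cells. Wild-type reference strain was HIV-1 pNL4-3.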

[14] = Inhibition of human pepsin
[15] = Solubility at pH 7.4; assay type: physicochemical; conditions: buffer
Summary of the method: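 Solubility measured in µg/mL at pH 7.4 and 25 °C.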

Cytochrome P450 2C19 = Cytochrome P450 2C19 (Homo sapiens, UniProt P33261); experiment: Inhibition of CYP2C19 assessed as S-mephenytion hydroxylation; assay type: ADME; summary of the method: as §3
Sequence of Cytochrome P450 2C19 (P33261 whole entry): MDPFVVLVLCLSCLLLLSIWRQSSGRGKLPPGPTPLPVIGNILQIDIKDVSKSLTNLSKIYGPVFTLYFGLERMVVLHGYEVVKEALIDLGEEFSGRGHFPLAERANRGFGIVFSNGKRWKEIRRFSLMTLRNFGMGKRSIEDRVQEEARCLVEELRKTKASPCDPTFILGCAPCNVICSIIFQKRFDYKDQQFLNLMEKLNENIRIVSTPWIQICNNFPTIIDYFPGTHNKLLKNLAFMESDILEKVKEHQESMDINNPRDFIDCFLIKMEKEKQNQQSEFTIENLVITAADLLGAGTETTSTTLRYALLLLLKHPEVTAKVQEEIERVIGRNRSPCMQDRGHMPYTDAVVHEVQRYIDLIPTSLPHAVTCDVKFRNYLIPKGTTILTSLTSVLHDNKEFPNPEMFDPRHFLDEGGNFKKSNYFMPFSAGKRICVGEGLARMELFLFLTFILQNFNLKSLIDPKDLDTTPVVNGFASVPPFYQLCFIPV

[16] = AUC in dog at 5 mg/kg, po coadministered with 2.5 mg/kg ritonavir; assay type: ADME, organism-based, Canis lupus familiaris; conditions: plasma; summary of the method: as §2
Serum [17] = experiment: Drug level in Gunn rat serum at 125 mg/kg coadministered with ritonavir measured on day 1; assay type: ADME, organism-based; parameters: dose 125 mg/kg; conditions: in vivo
Summary of the method: (§5)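 Gunn rats (n = 8-10 per arm) dosed orally with compound in 5% ethanol/95% propylene glycol with p-toluenesulfonic acid, together with 50 mg/kg RTV. Plasma was sampled 4 h after the first and second doses. Drug was measured by HPLC and bilirubin […]. Change in bilirubin (mg/dL) reported as mean with SD.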

Renin = biological target: T2, Renin (Homo sapiens, UniProt P00797); experiment: Inhibition of renin
T2 sequence (P00797 whole entry): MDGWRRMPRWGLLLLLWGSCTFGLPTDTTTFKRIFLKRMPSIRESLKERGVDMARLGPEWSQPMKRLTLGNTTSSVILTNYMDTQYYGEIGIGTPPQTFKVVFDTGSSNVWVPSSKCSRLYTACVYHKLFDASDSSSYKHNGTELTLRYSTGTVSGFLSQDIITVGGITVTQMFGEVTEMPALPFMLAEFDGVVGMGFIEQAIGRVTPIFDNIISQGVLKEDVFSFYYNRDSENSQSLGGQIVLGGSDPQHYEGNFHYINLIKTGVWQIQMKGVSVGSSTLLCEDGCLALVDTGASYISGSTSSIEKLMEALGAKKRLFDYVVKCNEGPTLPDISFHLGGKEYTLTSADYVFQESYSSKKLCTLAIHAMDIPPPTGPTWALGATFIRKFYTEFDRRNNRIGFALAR

[18] = Concentration of drug after 12 hrs in dog at 5 mg/kg, po coadministered with 2.5 mg/kg ritonavir; assay type: ADME, organism-based, Canis lupus familiaris; conditions: in vivo, read-out: Drug uptake; summary of the method: as §2
[19] = test system: Human immunodeficiency virus 1; experiment: Antiviral activity against wild-type HIV1 pNL4-3 infected in human MT4 cells after 5 days by MTT assay; assay type: functional, organism-based; conditions: Human immunodeficiency virus 1, MT4, 120 h
[20] = test system: Human immunodeficiency virus 1; experiment: Antiviral activity against HIV1 bearing protease gene with B26 mutation infected in human MT4 cells after 5 days by MTT assay; assay type: functional, organism-based; conditions: Human immunodeficiency virus 1, MT4, 120 h
[21] = Half life in Sprague-Dawley rat at 5 mg/kg, iv; assay type: ADME, organism-based; parameters: dose 5 mg/kg, route intravenous; conditions: in vivo; summary of the method: as §1
Rattus norvegicus [22] = experiment: Toxicity in Gunn rat assessed as unconjugated-bilirubin level at 125 mg/kg coadministered with ritonavir measured on day 1; assay type: organism-based; parameters: dose 125 mg/kg; conditions: in vivo; summary of the method: as §5
[23] = Clearance in Sprague-Dawley rat at 5 mg/kg, iv; assay type: ADME, organism-based; parameters: dose 5 mg/kg, route intravenous; conditions: in vivo; summary of the method: as §1
[24] = Inhibition of HIV protease; parameters: species or system Human immunodeficiency virus
Serum [25] = experiment: Drug level in Gunn rat serum at 125 mg/kg coadministered with ritonavir measured on day 2; assay type: ADME, organism-based; parameters: dose 125 mg/kg; conditions: in vivo; summary of the method: as §5
[26] = test system: Human immunodeficiency virus 1; experiment: Fold resistance, ratio of EC50 for HIV1 bearing protease gene with A17 mutation to EC50 for wild-type HIV1 pNL4-3; assay type: functional; summary of the method: as §4
Rattus norvegicus [27] = experiment: Toxicity in Gunn rat assessed as unconjugated-bilirubin level at 125 mg/kg coadministered with ritonavir measured on day 2; conditions: in vivo

Compound	AUC [1] [ng·h/mL]	pKi (Cathepsin D)	pEC50 [2]	Cmax [3] [ng/mL]	pIC50 (Cytochrome P450 2D6)	pEC50 [4]	AUC [5] [ng·h/mL]	AUC [6] [ng·h/mL]	pIC50 (Cytochrome P450 2C9)	Cmax [7] [ng/mL]	fraction unbound [8]	pKi (Cytochrome P450 3A4)	concentration at 12 h [9] [ng/mL]	Cmax [10] [ng/mL]	pIC50 (Cytochrome P450 1A2)	bioavailability [11] [%]	AUC [12] [ng·h/mL]	pEC50 [13]	pKi [14]	solubility [15] [µg/mL]	further results
COC(=O)N[C@H](C(=O)N[C@H](Cc1ccc(-c2ccccn2)cc1)C[C@H](O)[C@H](Cc1ccccc1)NC(=O)[C@@H](N1CCN(Cc2cccc(C(C)(C)O)n2)C1=O)C(C)(C)C)C(C)(C)C	12900	6.27	7.72	40	< 5.30	7.35	180	10600	< 5.30	2560	0.018	7.18	58	2220	< 5.30	4.9	20	8.00	3.70	11.3 (≈ 13.1 µM)	pIC50 (Cytochrome P450 2C19): < 5.30; AUC [16]: 6720 ng·h/mL; Drug uptake (Serum [17]): 9.37 µg/mL; pKi (Renin): < 4.70; concentration at 12 h [18]: 13 ng/mL; pEC50 [19]: 8.52; pEC50 [20]: 7.60; half-life [21]: 30 min; Activity (Rattus norvegicus [22]): 0.125 mg/dL; clearance [23]: 22.5 mL/min/kg
COC(=O)N[C@H](C(=O)N[C@@H](Cc1ccc(-c2ccccn2)cc1)C[C@H](O)[C@H](Cc1ccccc1)NC(=O)[C@@H](N1CCN(Cc2ccccc2)C1=O)C(C)(C)C)C(C)(C)C	3500	5.37	7.92	170	< 5.00	6.99	150	41900	< 5.00	5890	0.0034	7.74	924	3910	< 5.00	3.4	210	7.66	3.75	< 0.15	pKi [24]: 10.82; Drug uptake (Serum [25]): 5.33 µg/mL; Ratio EC50 [26]: 11; pIC50 (Cytochrome P450 2C19): < 5.00; AUC [16]: 19000 ng·h/mL; Drug uptake (Serum [17]): 2.45 µg/mL; pKi (Renin): < 5.40; concentration at 12 h [18]: 68 ng/mL; Activity (Rattus norvegicus [27]): 0.133 mg/dL; pEC50 [19]: 8.70; pEC50 [20]: 6.85; half-life [21]: 60 min; Activity (Rattus norvegicus [22]): 0.144 mg/dL; clearance [23]: 19.2 mL/min/kg
